Data set [1] can be described thus: Clearance in BomTac:NMRI-Foxn1nu mouse at 35 mg/kg, iv by HPLC-MS/MS analysis. Type of data set: ADME, organism-based. The settings on record: in vivo. The method in brief:
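Female nude mice, n = 3, single i.v. dose (vehicle 0.1 N HCl diluted with 0.9% NaCl, 10 mL/kg). BI 6727 measured in EDTA plasma at several times by HPLC-MS/MS with internal standard. Parameters came from noncompartmental analysis. Terminal half-life was taken from the last two time points after i.v. dosing.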

Data set [2] in a line: Tmax in Wistar rat at 30 mg/kg, po by HPLC-MS/MS analysis. Type of data set: ADME, organism-based. The note with it: in vivo. Summed up:
(§1)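 Single oral gavage of BI 6727 suspended in 0.5% hydroxyethyl-cellulose (10 mL/kg) to female nude mice or male Wistar rats. EDTA plasma levels measured over time by HPLC-MS/MS with internal standard. AUC0-24 by trapezoidal rule. Parameters from noncompartmental analysis.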

Data set [3] can be described thus: AUC (0 to 24 hrs) in human HCT-116 cells xenografted in BomTac:NMRI-Foxn1nu mouse at 25 mg/kg, po administered twice a week upto 6 weeks by HPLC-MS/MS analysis. Type of data set: ADME, organism-based. The note with it: in vivo, 1008 h. In general terms: A xenograft is tissue or cells of one species grown in another, often human tumour cells in immunodeficient mice.

Data set [4] is described as follows: AUC (0-24hrs) in BomTac:NMRI-Foxn1nu mouse at 50 mg/kg, po by HPLC-MS/MS analysis. Type of data set: ADME, organism-based. The settings on record: in vivo. Summed up: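 Single oral dose to female nude mice or male Wistar rats. EDTA plasma was collected over 24 h and quantified by LC-MS/MS after extraction with internal standard. AUC0-24 was calculated from the concentration-time profile by the trapezoidal rule using noncompartmental analysis.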

Data set [5] can be described thus: Oral bioavailability in dog by HPLC-MS/MS analysis. Type of data set: ADME, organism-based, Canis lupus familiaris. The note with it: in vivo.
The test system of data set [6] is NCI-H460. In words: Induction of apoptosis in human NCI-H460 cells assessed as cleaved PRAP fragment level at 100 nmol/L incubated for 24 hrs by westernblot analysis. Type of data set: functional, cell-based. The method in brief: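 Exponentially growing NCI-H460 cells treated with compound or DMSO control for 24 or 48 h, then harvested. Cleaved PARP fragment detected by Western blot.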

Data set [7] relates to NCI-H460. The data set can be described thus: Antimitotic activity against human NCI-H460 cells assessed as cell cycle block in G2-M phase measuring by accumulation of 4N DNA content at 100 nmol/L incubated for 24 hrs by PI staining based flow cytometric analysis. Type of data set: functional. Summed up: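 Log-phase NCI-H460 cells were treated with 0.1% DMSO or inhibitor (dose series for 24 h; 100 nmol/L time course at 0, 24, 48, 72 h). Cells were fixed in 80% ethanol, permeabilized with 0.25% Triton X-100 for 5 min, then given 0.1% RNase plus 10 µg/mL propidium iodide for 20 min at RT. DNA content was read by flow cytometry.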
(Flow cytometry measures light scatter and fluorescence of single cells or particles in a stream.)

Data set [8] in a line: AUC (0 to 24 hrs) in human NCI-H460 cells xenografted in BomTac:NMRI-Foxn1nu mouse at 70 mg/kg, po administered once a week upto 6 weeks by HPLC-MS/MS analysis. It counts as ADME, organism-based. The settings on record: in vivo, 1008 h.
Data set [9] is described as follows: AUC (0 to 24 hrs) in human HCT-116 cells xenografted in BomTac:NMRI-Foxn1nu mouse at 20 mg/kg, iv administered once a week upto 6 weeks by HPLC-MS/MS analysis. Type of data set: ADME, organism-based. The note with it: in vivo, 1008 h.
In data set [10] the test system is NCI-H460. The data set can be described thus: Antitumor activity against human NCI-H460 cells xenografted in BomTac:NMRI-Foxn1nu mouse assessed as T/C at 70 mg/kg, po administered once a week upto 6 weeks relative to control. It counts as functional. Summed up: (§2)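 Female nude mice bore s.c. HCT 116 (2×10^6 cells), NCI-H460 (1×10^6 cells) or serially transplanted CXB1 tumor pieces. At ~50–100 mm³, mice were randomized into groups of 10 and dosed i.v. (0.1 N HCl/saline) or by gavage (0.5% hydroxyethyl-cellulose) at 10 mL/kg. Calipers read thrice weekly, volume = length×width²×π/6. T/C from median volumes on the last day.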

Data set [11] in a line: AUC (0 to 24 hrs) in human HCT-116 cells xenografted in BomTac:NMRI-Foxn1nu mouse at 50 mg/kg, po administered once a week upto 6 weeks by HPLC-MS/MS analysis. Type of data set: ADME, organism-based. The note with it: in vivo, 1008 h.
For data set [12], the system named is HCT-116. The data set can be described thus: Antitumor activity against human HCT-116 cells xenografted in BomTac:NMRI-Foxn1nu mouse assessed as mitotic index in large intestine at 40 mg/kg, iv. It counts as functional, organism-based. The method in brief:
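Female nude mice bore s.c. HCT 116 tumors (~200 mm³) and received a single i.v. 40 mg/kg dose or vehicle (n=3 per group per time). Tumor, small intestine and large intestine were taken at 6, 24 and 48 h. Frozen sections were stained for pSer10 histone H3 (immunoperoxidase) or by TUNEL. Positive area was calculated as % of tumor cell area; Student's t test.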

The test system of data set [13] is NCI-H460. In words: Antimitotic activity against human NCI-H460 cells assessed as histone H3 phosphoserine 10 level at 100 nmol/L incubated for 24 hrs by immunofluorescence analysis. Type of data set: functional, cell-based. The method in brief:
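NCI-H460 cells on chamber slides were treated next day for 24 h with inhibitor or 0.1% DMSO vehicle. They were fixed and permeabilized with 4% formaldehyde/Triton X-100 for 5 min at RT, then stained with anti-tubulin and anti-phospho-Ser10 histone H3 (1:500 in PBS/2% BSA) plus DAPI 0.05 µg/mL. Imaged by fluorescence microscopy.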

A short description of data set [14]: Drug uptake in human HCT-116 cells xenografted in BomTac:NMRI-Foxn1nu mouse plasma at 35 mg/kg, iv measured after 1 hrs by HPLC-MS/MS analysis. Type of data set: ADME, organism-based. The method in brief:
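Female nude mice bearing s.c. HCT 116 xenografts (2 × 10⁶ cells), n = 3 per time point, given a single i.v. dose. Tumor, organs and EDTA plasma collected at 1, 8, 24, 48, 96 and 168 h. Tissue extracts and plasma analysed by HPLC-MS/MS. Tissue nmol/mg converted to nmol/L assuming density 1.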

Data set [15] in a line: Clearance in Wistar rat at 10 mg/kg, iv by HPLC-MS/MS analysis. It counts as ADME, organism-based. The settings on record: in vivo. Summed up: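 Male Wistar Crl:WI (Han) rats, n = 4, given a single 5-min i.v. infusion. BI 6727 measured in EDTA plasma at various times after the infusion started, by HPLC-MS/MS with internal standard. Parameters came from noncompartmental analysis. Terminal half-life was taken from the last two time points after i.v. dosing.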

The test system of data set [16] is HCT-116. In words: Antitumor activity against human HCT-116 cells xenografted in BomTac:NMRI-Foxn1nu mouse assessed as T/C at 20 mg/kg, iv administered twice a week upto 6 weeks relative to control. It counts as functional. Summed up: as §2
For data set [17], the system named is HCT-116. The data set can be described thus: Antitumor activity against human HCT-116 cells xenografted in BomTac:NMRI-Foxn1nu mouse assessed as T/C at 25 mg/kg, po administered twice a week upto 6 weeks relative to control. Type of data set: functional. Summed up:
as §2

Data set [18] in a line: Cmax in BomTac:NMRI-Foxn1nu mouse at 50 mg/kg, po by HPLC-MS/MS analysis. It counts as ADME, organism-based. The note with it: in vivo. Summed up: as §1
The test system of data set [19] is HCT-116. In words: Antitumor activity against human HCT-116 cells xenografted in BomTac:NMRI-Foxn1nu mouse assessed as T/C at 15 mg/kg, iv administered twice a week upto 6 weeks relative to control. Type of data set: functional. Summed up:
as §2

Data set [20] deals with HCT-116. In words: Antitumor activity against human HCT-116 cells xenografted in BomTac:NMRI-Foxn1nu mouse assessed as T/C at 30 mg/kg, iv administered once a week upto 6 weeks relative to control. Type of data set: functional. The method in brief: as §2

The record followed here is ChEMBL document CHEMBL5661977, “BI 6727, a Polo-like kinase inhibitor with improved pharmacokinetic profile and broad antitumor activity” (Clin Cancer Res, 2009).

The source made the active and inactive calls. The rule behind the calls is not given here.

Consider `CC[C@@H]1C(=O)N(C)c2cnc(Nc3ccc(C(=O)N[C@H]4CC[C@H](N5CCN(CC6CC6)CC5)CC4)cc3OC)nc2N1C(C)C` [VOLASERTIB], for which the clearance in data set [1] turned out to be 10 mL/min/kg; in [15] it was 8.9 mL/min/kg. For the same compound, in [2], the Tmax is 6.7 h. For the same compound, the AUC in [3] amounted to 43 µM·h; in [8], 58 µM·h; in data set [9] it was 40 µM·h; in [11], 44 µM·h. Further, the exposure AUC(0-t) in [4] is 58 µM·h. Further, in data set [5], the bioavailability was 53%. The outcome in data set [6], in data set [7] and in data set [13] was Active. Moreover, the T/C in data set [10] came to 20%; in data set [16] it was 1%; in data set [17], 2%; in [19], 1%; in data set [20], 3%. The result in data set [12] was inactive. Moreover, the concentration at 1 h in data set [14] was 7 µM. Further, the Cmax in data set [18] was found to be 5.7 µM.

One may read the clearance as a measure of how efficiently the substance is removed, as volume per time. Read a high clearance as efficient removal. Usually Tmax stands for the time at which the peak concentration occurs. The term AUC denotes concentration integrated over time. The low end stands for less exposure, the high end for more exposure. As usually defined, the AUC(0-t) is the area under the concentration-time curve up to a stated or last time point. As a reminder, the bioavailability is the share of a dose that reaches the circulation, judged against a reference dose that is usually intravenous. A lower bioavailability goes with little systemic uptake. By T/C is commonly meant the ratio of treated to control. The Cmax is the peak of the concentration-time curve.
